≈ marks a conversion by molar mass, not a printed value. Calls of active or inactive are those of the source. The rule behind the calls is not given here.
What was measured:
HepG2 [1] = test: Cytotoxicity against human HepG2 cells after 48 hrs by SRB assay; format: functional, cell-based
How it was run: (§1)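 Cells from ATCC, kept in DMEM with 10% heat-inactivated fetal calf serum, penicillin and streptomycin at 37 °C, 5% CO2. Seeded at 10^4 cells/well and left 24 h to attach. Compounds in DMSO (1 mg/ml stock) added at several concentrations, triplicate wells per dose, 48 h exposure. Then fixed, stained 30 min with 0.4% SRB in 1% acetic acid, and dye recovered in Tris-EDTA for absorbance. IC50 derived from surviving fraction versus concentration.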

MCF7 [2] = test: Cytotoxicity against human MCF7 cells after 48 hrs by SRB assay; format: functional, cell-based; how it was run: as §1
A549 [3] = test: Cytotoxicity against human A549 cells after 48 hrs by SRB assay; format: functional, cell-based; how it was run: as §1
MCF7 [4] = test: Inhibition of uPA protein expression in human MCF7 cells at 0.1 time compound IC50 after 48 hrs by ELISA; format: functional
How it was run: (§2)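 Cells exposed 48 h to compound. Culture medium collected and spun at 2000 xg for 10 min to remove debris. Sandwich ELISA for human uPA: sample 2 h, biotinylated anti-uPA 1 h at 25 °C, streptavidin-peroxidase 30 min, chromogen, then stop solution, absorbance read at 450 nm. uPA level expressed as percent change relative to DMSO-treated control cells.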

HepG2 [5] = test: Inhibition of uPA protein expression in human HepG2 cells at 0.1 time compound IC50 after 48 hrs by ELISA; format: functional; how it was run: as §2
A549 [6] = test: Inhibition of uPA protein expression in human A549 cells at 0.1 time compound IC50 after 48 hrs by ELISA; format: functional; how it was run: as §2
[7] = Homo sapiens, HepG2, 48 h, read-out: IC50
[8] = Homo sapiens, MCF7, 48 h, read-out: IC50

In the case of `N#Cc1c(-c2ccc(Cl)cc2)cc(-c2ccc(Cl)cc2)n(C(=O)c2ccccc2)c1=O`, the IC50 (HepG2 [1]; [7]) is reported as 3.75 µg/mL (≈ 8.42 µM), the IC50 (MCF7 [2]; [8]) is reported as 2.6 µg/mL (≈ 5.84 µM) and the IC50 (A549 [3]; a549) is reported as “Not Active”. For the same compound, the “inhibition (INH)” value (MCF7 [4]) was 90%, the “inhibition (INH)” value (HepG2 [5]) was 87% and the inhibition (A549 [6]) was “inactive”.
In the case of `N#CCn1c(-c2ccc(Cl)cc2)cc(-c2ccc(Cl)cc2)c(C#N)c1=O`, the IC50 (HepG2 [1]; hepg2) is reported as “Not Active”, the IC50 (MCF7 [2]; mcf7) is reported as “Not Active” and the IC50 (A549 [3]; a549) is reported as “Not Active”. The inhibition (MCF7 [4]) was “inactive”, the inhibition (HepG2 [5]) was “inactive” and the inhibition (A549 [6]) was “inactive”.
In the case of `N#Cc1c(-c2ccc(Cl)cc2)cc(-c2ccc(Cl)cc2)[nH]c1=O`, the IC50 (HepG2 [1]; hepg2) is reported as “Not Active”, the IC50 (MCF7 [2]; mcf7) is reported as “Not Active” and the IC50 (A549 [3]; a549) is reported as “Not Active”. The inhibition (MCF7 [4]) was “inactive”, the inhibition (HepG2 [5]) was “inactive” and the inhibition (A549 [6]) was “inactive”.
With `N#Cc1c(-c2ccc(Cl)cc2)cc(-c2ccc(Cl)cc2)n(CC2CO2)c1=O` (stereo not drawn) the IC50 (HepG2 [1]; [7]) was 6.2 µg/mL (≈ 15.6 µM), the IC50 (MCF7 [2]; [8]) was 5 µg/mL (≈ 12.6 µM) and the IC50 (A549 [3]; a549) was “Not Active”. The “inhibition (INH)” value (MCF7 [4]) was 77%, the “inhibition (INH)” value (HepG2 [5]) was 63% and the inhibition (A549 [6]) was “inactive”.
`C=CCn1c(-c2ccc(Cl)cc2)cc(-c2ccc(Cl)cc2)c(C#N)c1=O` was tested, and the IC50 (HepG2 [1]; [7]) was 20 µg/mL (≈ 52.5 µM), the IC50 (MCF7 [2]; [8]) was 19 µg/mL (≈ 49.8 µM) and the IC50 (A549 [3]; a549) was “Not Active”. For the same compound, the “inhibition (INH)” value (MCF7 [4]) was 3%, the “inhibition (INH)” value (HepG2 [5]) was 5% and the inhibition (A549 [6]) was “inactive”.
In the case of `N#Cc1c(-c2ccc(Cl)cc2)cc(-c2ccc(Cl)cc2)n([C@@H]2O[C@H](CO)[C@@H](O)[C@H](O)[C@H]2O)c1=O`, the IC50 (HepG2 [1]; [7]) is reported as 16.1 µg/mL (≈ 32 µM), the IC50 (MCF7 [2]; [8]) is reported as 14.2 µg/mL (≈ 28.2 µM) and the IC50 (A549 [3]; a549) is reported as “Not Active”. The “inhibition (INH)” value (MCF7 [4]) was 9%, the “inhibition (INH)” value (HepG2 [5]) was 6% and the inhibition (A549 [6]) was “inactive”.
With `N#Cc1c(-c2ccc(Cl)cc2)cc(-c2ccc(Cl)cc2)n([C@@H]2O[C@H](CO)[C@@H](O)[C@H]2O)c1=O` the IC50 (HepG2 [1]; [7]) was 6.9 µg/mL (≈ 14.6 µM), the IC50 (MCF7 [2]; [8]) was 5.7 µg/mL (≈ 12 µM) and the IC50 (A549 [3]; a549) was “Not Active”. For the same compound, the “inhibition (INH)” value (MCF7 [4]) was 60%, the “inhibition (INH)” value (HepG2 [5]) was 56% and the inhibition (A549 [6]) was “inactive”.
`N#Cc1c(-c2ccc(Cl)cc2)cc(-c2ccc(Cl)cc2)n(Cc2ccccc2)c1=O` was tested, and the IC50 (HepG2 [1]; [7]) was 4.2 µg/mL (≈ 9.74 µM), the IC50 (MCF7 [2]; [8]) was 3.65 µg/mL (≈ 8.46 µM) and the IC50 (A549 [3]; a549) was “Not Active”. For the same compound, the “inhibition (INH)” value (MCF7 [4]) was 86%, the “inhibition (INH)” value (HepG2 [5]) was 83% and the inhibition (A549 [6]) was “inactive”.
With `COc1cccc2c1C(=O)c1c(O)c3c(c(O)c1C2=O)C[C@@](O)(C(=O)CO)C[C@@H]3O[C@H]1C[C@H](N)[C@H](O)[C@H](C)O1` [DOXORUBICIN] the IC50 (HepG2 [1]; [7]) was 3.9 µg/mL (≈ 7.18 µM), the IC50 (A549 [3]; Homo sapiens, A549, 48 h, read-out: IC50) was 4.11 µg/mL (≈ 7.56 µM) and the “inhibition (INH)” value (MCF7 [4]) was 91%. The “inhibition (INH)” value (HepG2 [5]) was 88% and the “inhibition (INH)” value (A549 [6]) was 82%.
With `N#Cc1c(-c2ccc(Cl)cc2)cc(-c2ccc(Cl)cc2)n([C@@H]2O[C@H](COC(=O)c3ccccc3)[C@@H](OC(=O)c3ccccc3)[C@H]2OC(=O)c2ccccc2)c1=O` the IC50 (HepG2 [1]; [7]) was 8 µg/mL (≈ 10.2 µM), the IC50 (MCF7 [2]; [8]) was 5.9 µg/mL (≈ 7.51 µM) and the IC50 (A549 [3]; a549) was “Not Active”. For the same compound, the “inhibition (INH)” value (MCF7 [4]) was 66%, the “inhibition (INH)” value (HepG2 [5]) was 60% and the inhibition (A549 [6]) was “inactive”.
In the case of `C#CCn1c(-c2ccc(Cl)cc2)cc(-c2ccc(Cl)cc2)c(C#N)c1=O`, the IC50 (HepG2 [1]; [7]) is reported as 18.3 µg/mL (≈ 48.3 µM), the IC50 (MCF7 [2]; [8]) is reported as 16.7 µg/mL (≈ 44 µM) and the IC50 (A549 [3]; a549) is reported as “Not Active”. The “inhibition (INH)” value (MCF7 [4]) was 7%, the “inhibition (INH)” value (HepG2 [5]) was 5% and the inhibition (A549 [6]) was “inactive”.
`CC(=O)OC[C@H]1O[C@@H](n2c(-c3ccc(Cl)cc3)cc(-c3ccc(Cl)cc3)c(C#N)c2=O)[C@H](OC(C)=O)[C@@H](OC(C)=O)[C@@H]1OC(C)=O` was tested, and the IC50 (HepG2 [1]; [7]) was 7.25 µg/mL (≈ 10.8 µM), the IC50 (MCF7 [2]; [8]) was 6.3 µg/mL (≈ 9.38 µM) and the IC50 (A549 [3]; a549) was “Not Active”. For the same compound, the “inhibition (INH)” value (MCF7 [4]) was 54%, the “inhibition (INH)” value (HepG2 [5]) was 48% and the inhibition (A549 [6]) was “inactive”.
With `N#Cc1c(-c2ccc(Cl)cc2)cc(-c2ccc(Cl)cc2)n(CC(O)CCl)c1=O` (stereo not drawn) the IC50 (HepG2 [1]; [7]) was 4.8 µg/mL (≈ 11.1 µM), the IC50 (MCF7 [2]; [8]) was 4.6 µg/mL (≈ 10.6 µM) and the IC50 (A549 [3]; a549) was “Not Active”. For the same compound, the “inhibition (INH)” value (MCF7 [4]) was 82%, the “inhibition (INH)” value (HepG2 [5]) was 67% and the inhibition (A549 [6]) was “inactive”.
With `CCn1c(-c2ccc(Cl)cc2)cc(-c2ccc(Cl)cc2)c(C#N)c1=O` the IC50 (HepG2 [1]; [7]) was 22.3 µg/mL (≈ 60.4 µM), the IC50 (MCF7 [2]; [8]) was 19.7 µg/mL (≈ 53.4 µM) and the IC50 (A549 [3]; a549) was “Not Active”. The “inhibition (INH)” value (MCF7 [4]) was 3%, the “inhibition (INH)” value (HepG2 [5]) was 2% and the inhibition (A549 [6]) was “inactive”.
